In ChEMBL document CHEMBL1148498, “Diphenylmethane skeleton as a multi-template for nuclear receptor ligands: preparation of FXR and PPAR ligands” (Bioorg Med Chem Lett, 2006):
The source made the active and inactive calls. The calls are words filed in the database; no cut-off is given here.

Tests used:
[1] = target: T1, Peroxisome proliferator-activated receptor delta (Homo sapiens) (UniProt Q03181); assay: Activity at human recombinant PPARdelta by transactivation of TK-MH100x4-LUC reporter gene in HEK293 cells at 10 uM; format: cell-based
T1 sequence (whole entry): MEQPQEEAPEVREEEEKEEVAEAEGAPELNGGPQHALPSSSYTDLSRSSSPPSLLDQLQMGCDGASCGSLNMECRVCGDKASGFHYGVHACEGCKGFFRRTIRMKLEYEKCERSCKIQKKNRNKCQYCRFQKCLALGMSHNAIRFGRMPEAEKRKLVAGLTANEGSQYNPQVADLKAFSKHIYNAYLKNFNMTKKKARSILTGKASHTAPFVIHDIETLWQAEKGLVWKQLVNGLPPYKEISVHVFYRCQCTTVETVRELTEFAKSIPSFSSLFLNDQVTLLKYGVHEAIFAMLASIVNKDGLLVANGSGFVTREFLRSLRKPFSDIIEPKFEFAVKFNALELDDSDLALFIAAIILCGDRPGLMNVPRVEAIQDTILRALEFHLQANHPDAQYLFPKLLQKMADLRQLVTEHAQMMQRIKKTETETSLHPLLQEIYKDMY

[2] = target: T2, Peroxisome proliferator-activated receptor gamma (Homo sapiens) (UniProt P37231); assay: Activity at human recombinant PPARgamma by transactivation of TK-MH100x4-LUC reporter gene in HEK293 cells at 10 uM; format: cell-based
T2 sequence (whole entry): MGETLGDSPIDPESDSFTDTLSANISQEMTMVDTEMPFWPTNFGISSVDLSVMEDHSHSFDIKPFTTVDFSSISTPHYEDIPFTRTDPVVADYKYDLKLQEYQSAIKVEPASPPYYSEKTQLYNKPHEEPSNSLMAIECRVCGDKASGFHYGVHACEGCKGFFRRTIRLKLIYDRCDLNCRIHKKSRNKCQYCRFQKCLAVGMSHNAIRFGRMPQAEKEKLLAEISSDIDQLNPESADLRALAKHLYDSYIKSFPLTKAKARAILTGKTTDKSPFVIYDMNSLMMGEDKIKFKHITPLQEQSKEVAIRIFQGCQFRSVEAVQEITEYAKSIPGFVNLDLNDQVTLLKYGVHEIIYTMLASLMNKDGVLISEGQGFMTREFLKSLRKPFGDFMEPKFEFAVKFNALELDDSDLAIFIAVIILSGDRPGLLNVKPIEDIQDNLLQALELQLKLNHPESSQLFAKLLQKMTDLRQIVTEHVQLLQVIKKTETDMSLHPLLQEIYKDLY

[3] = target: T3, Retinoic acid receptor alpha (Homo sapiens) (UniProt P10276); assay: Activity at human recombinant RARalpha by transactivation of TK-MH100x4-LUC reporter gene in HEK293 cells at 10 uM; format: cell-based
T3 sequence (whole entry): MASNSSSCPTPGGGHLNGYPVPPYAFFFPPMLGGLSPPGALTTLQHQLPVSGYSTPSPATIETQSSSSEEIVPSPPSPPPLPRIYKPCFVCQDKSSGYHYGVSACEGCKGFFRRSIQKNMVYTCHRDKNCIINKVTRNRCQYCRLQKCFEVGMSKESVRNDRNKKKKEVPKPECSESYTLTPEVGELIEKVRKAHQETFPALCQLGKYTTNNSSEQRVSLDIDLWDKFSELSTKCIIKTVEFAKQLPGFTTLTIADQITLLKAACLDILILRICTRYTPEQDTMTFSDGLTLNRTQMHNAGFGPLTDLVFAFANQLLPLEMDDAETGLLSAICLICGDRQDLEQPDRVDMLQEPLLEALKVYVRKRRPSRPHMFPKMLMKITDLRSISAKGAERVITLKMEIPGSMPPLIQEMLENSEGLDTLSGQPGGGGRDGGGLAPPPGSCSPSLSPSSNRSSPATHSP

[4] = target: T4, Peroxisome proliferator-activated receptor alpha (Homo sapiens, UniProt Q07869); assay: Agonist activity at human recombinant PPARalpha by transactivation of TK-MH100x4-LUC reporter gene in HEK293 cells; format: functional, cell-based
T4 sequence (Q07869 whole entry): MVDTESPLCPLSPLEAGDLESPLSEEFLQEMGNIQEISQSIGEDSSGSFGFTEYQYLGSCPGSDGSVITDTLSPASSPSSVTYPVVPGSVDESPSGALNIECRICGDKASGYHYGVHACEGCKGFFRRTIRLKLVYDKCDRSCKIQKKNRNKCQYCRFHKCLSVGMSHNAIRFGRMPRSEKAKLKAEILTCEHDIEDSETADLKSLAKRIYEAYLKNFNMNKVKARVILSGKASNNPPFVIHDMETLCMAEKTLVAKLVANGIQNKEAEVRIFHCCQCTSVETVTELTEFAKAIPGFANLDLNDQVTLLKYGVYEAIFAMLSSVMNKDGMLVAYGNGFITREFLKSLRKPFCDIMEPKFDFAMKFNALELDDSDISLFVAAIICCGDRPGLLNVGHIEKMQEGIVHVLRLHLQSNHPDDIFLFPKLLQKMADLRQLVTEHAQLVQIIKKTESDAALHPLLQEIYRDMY
Summary of the method: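 GAL4 fusion of the human PPARα receptor (CMX-GAL4N-hPPARα) with the TK-MH100x4-LUC reporter, plus CMX β-galactosidase for normalization. HEK293 cells were grown in DMEM with 5% FBS at 37 °C and 5% CO2 and transfected by calcium phosphate coprecipitation. Compounds were added 8 h after transfection. Luciferase was read by luminometer, normalized to β-galactosidase, and averaged over three repeat experiments.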

[5] = target: T5, Vitamin D3 receptor (Homo sapiens) (UniProt P11473); assay: Activity at human recombinant VDR by transactivation of TK-MH100x4-LUC reporter gene in HEK293 cells at 10 uM; format: cell-based
T5 sequence (whole entry): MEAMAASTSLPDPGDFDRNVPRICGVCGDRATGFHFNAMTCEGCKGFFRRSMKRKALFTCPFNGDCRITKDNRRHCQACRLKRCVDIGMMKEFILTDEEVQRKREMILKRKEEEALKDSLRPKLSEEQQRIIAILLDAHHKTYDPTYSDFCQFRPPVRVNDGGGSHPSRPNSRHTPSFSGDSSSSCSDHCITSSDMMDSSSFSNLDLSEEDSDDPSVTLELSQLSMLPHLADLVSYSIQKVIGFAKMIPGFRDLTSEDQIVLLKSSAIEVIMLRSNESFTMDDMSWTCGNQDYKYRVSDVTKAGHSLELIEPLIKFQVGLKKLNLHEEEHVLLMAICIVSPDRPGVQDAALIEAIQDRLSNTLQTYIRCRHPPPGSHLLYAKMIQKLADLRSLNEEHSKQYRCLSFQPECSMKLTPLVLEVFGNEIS

[6] = target: T6, Bile acid receptor (Homo sapiens) (UniProt Q96RI1); assay: Activity at human recombinant FXR by transactivation of TK-MH100x4-LUC reporter gene in HEK293 cells at 10 uM; format: cell-based
T6 sequence (whole entry): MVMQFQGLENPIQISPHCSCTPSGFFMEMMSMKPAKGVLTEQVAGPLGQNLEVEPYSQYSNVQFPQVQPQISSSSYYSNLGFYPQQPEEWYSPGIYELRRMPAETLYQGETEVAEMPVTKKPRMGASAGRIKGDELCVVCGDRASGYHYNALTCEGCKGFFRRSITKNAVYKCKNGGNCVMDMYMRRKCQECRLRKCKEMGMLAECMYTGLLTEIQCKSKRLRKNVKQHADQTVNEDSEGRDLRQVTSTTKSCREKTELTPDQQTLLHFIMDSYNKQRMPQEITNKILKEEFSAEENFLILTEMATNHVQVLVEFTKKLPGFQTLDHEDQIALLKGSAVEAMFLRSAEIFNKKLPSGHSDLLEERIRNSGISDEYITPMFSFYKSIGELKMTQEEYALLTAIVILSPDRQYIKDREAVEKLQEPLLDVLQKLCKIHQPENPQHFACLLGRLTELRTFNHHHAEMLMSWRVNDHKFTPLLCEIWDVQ

[7] = target: T7, Oxysterols receptor LXR-alpha (Homo sapiens) (UniProt Q13133); assay: Activity at human recombinant LXRalpha by transactivation of TK-MH100x4-LUC reporter gene in HEK293 cells at 10 uM; format: cell-based
T7 sequence (whole entry): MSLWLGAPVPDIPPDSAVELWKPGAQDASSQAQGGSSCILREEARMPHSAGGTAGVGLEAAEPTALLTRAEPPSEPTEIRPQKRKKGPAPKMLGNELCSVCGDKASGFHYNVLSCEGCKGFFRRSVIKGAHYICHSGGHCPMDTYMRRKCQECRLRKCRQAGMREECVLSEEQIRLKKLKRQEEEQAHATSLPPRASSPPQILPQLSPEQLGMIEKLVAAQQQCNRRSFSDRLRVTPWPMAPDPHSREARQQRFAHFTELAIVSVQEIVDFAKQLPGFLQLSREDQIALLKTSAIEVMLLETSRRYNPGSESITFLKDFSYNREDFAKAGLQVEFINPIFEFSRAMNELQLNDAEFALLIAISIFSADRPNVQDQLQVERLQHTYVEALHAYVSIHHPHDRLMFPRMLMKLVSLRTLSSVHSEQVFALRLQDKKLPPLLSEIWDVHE

[8] = target: T8, Retinoic acid receptor RXR-alpha (Homo sapiens) (UniProt P19793); assay: Activity at human recombinant RXRalpha by transactivation of TK-MH100x4-LUC reporter gene in HEK293 cells at 10 uM; format: cell-based
T8 sequence (whole entry): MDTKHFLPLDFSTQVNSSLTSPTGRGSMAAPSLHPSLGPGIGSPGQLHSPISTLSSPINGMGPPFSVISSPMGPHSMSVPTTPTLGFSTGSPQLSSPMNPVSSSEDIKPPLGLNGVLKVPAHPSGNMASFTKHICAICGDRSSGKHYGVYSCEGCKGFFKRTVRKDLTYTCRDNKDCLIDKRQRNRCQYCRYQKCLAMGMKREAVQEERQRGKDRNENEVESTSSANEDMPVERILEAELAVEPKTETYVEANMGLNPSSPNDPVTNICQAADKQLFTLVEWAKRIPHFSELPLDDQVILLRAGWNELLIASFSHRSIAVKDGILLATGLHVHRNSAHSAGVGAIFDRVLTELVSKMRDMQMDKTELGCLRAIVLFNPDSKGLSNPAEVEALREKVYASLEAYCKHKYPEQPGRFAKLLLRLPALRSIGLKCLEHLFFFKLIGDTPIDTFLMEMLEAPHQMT

[9] = target: T9, Peroxisome proliferator-activated receptor alpha (Homo sapiens) (UniProt Q07869); assay: Activity at human recombinant PPARalpha by transactivation of TK-MH100x4-LUC reporter gene in HEK293 cells at 10 uM; format: cell-based
T9 sequence (whole entry): T4 sequence (Q07869 whole entry)

Bile acid receptor = target: T10, Bile acid receptor (Homo sapiens, UniProt Q96RI1); assay: (§1) Agonist activity at human recombinant FXR by transactivation of TK-MH100x4-LUC reporter gene in HEK293 cells; format: functional, cell-based
T10 sequence (Q96RI1 whole entry): T6 sequence (whole entry)

[10] = target: T6, Bile acid receptor (Homo sapiens); assay: as §1; format: functional, cell-based

| Activity [1] | Activity [2] | Activity [3] | EC50 [4] [µM] | Activity [5] | Activity [6] | Activity [7] | Activity [8] | Activity [9] | EC50 (Bile acid receptor) [µM] | Activity [10] | Compound |
| --- | --- | --- | --- | --- | --- | --- | --- | --- | --- | --- | --- |
| inactive | inactive | inactive | 3.5 | inactive | inactive | inactive | inactive | Active |  |  | CCC(Oc1ccc(C2(c3ccc(OC(CC)C(=O)O)c(C)c3)CCCCC2)cc1C)C(=O)O (stereo not given) |
| inactive | inactive | inactive |  | inactive | Active | inactive | inactive | inactive | 3.4 |  | CCC(CC)(c1ccc(OCC(=O)O)c(C)c1)c1ccc(OCc2c(-c3c(Cl)cccc3Cl)noc2C(C)C)c(C)c1 |
|  |  |  |  |  |  |  |  |  |  | Active | CCC(CC)(c1ccc(NCC(O)CO)c(C)c1)c1ccc(OCc2c(-c3c(Cl)cccc3Cl)noc2C(C)C)c(C)c1 (stereo not given) |
|  |  |  | 9.2 |  |  |  |  |  |  |  | CC(C)(Oc1ccc(C(=O)c2ccc(Cl)cc2)cc1)C(=O)O [FENOFIBRIC ACID] |
